Compound activity: PubChem, Johns Hopkins Ion Channel Center
Kir21 block: inhibitors of mouse Kir2.1 inward-rectifier potassium channel; P35561; HEK293-Kir2.1, FluxOR thallium flux fluorescence; hits give low values; B-score at 10 µM; hit rate 0.85% among 310,000; AID 1672;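 active = fluorescence ratio B-score at or below minus 3 SD of library scores, with starting-brightness B-score within 2 SD, cut at about -4.2 in these data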;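 also: channel flux triggered by added potassium and thallium sulfate stimulus; B-score of peak minus minimum fluorescence over baseline after thallium stimulus; more negative B-score means stronger Kir2.1 block with less thallium influx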
KCNK9 inh: inhibitors of human KCNK9 two-pore domain potassium channel. B-score at 10 µM. hit rate 1.2% among 310,000. Q9NPC2. HEK293 KCNK9, FluxOR thallium flux fluorescence; hits give low values;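 active = ratio B-score over 3 SD below the library mean, with starting fluorescence within 5 SD of its mean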;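 also: negative B-score means less thallium flux so channel inhibition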
KCNK3 inh: human KCNK3 channel inhibition, primary screen; O14649; CHO-KCNK3 thallium flux, FluxOR fluorescence; hits give low values; B-score at 10 µM; hit rate 0.84% among 340,000; AID 602410;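 active = B-score under library mean minus 4 SD, starting fluorescence ratio at most library mean plus 5 SD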;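 also: more negative B-score means stronger inhibition of thallium flux through KCNK3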
hERG rescue: shields human hERG channel from block by proarrhythmic agents. activation (rescue from dofetilide block), less the hit threshold, % at 10 µM. CHO-hERG, FluxOR thallium flux, dofetilide IC70 present. Q12809. AID 1511. hit rate 0.51% among 310,000;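 active = activation above the mean of controls blocked by dofetilide plus 5 SD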;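 also: thallium influx through hERG after potassium depolarization seen as dye fluorescence rise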
KCNQ1 block: blocks the human KCNQ1 potassium channel; P51787; CHO-K1 KCNQ1, FluxOR thallium flux fluorescence; hits give high values; B-score at 10 µM; hit rate 1.3% among 310,000; AID 2642;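 active = compounds whose thallium flux B-score, printed positive for inhibition, exceeds three library SD while starting fluorescence stays within three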;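 also: channel opened by potassium depolarization with thallium stimulus after 20 min compound exposure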
Target sequence (P51787 whole entry, looked up): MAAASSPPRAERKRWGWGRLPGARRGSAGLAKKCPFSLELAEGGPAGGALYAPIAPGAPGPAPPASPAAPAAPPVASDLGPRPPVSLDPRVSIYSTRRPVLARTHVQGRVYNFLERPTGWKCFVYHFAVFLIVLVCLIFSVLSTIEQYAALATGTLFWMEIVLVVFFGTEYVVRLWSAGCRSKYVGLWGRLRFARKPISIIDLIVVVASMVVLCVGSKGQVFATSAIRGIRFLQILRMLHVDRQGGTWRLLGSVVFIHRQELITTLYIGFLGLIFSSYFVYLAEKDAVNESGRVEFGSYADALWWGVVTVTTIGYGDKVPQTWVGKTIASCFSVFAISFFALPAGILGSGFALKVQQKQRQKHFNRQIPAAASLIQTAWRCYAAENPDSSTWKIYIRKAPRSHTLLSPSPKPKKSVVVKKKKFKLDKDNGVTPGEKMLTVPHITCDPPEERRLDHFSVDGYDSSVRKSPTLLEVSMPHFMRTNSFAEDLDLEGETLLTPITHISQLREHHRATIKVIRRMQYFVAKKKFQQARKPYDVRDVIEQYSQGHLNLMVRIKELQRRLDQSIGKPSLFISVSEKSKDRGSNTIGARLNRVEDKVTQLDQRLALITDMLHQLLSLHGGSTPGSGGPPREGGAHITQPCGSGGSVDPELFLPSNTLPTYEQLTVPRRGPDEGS
KCNQ1 pot: potentiates or activates the human KCNQ1 potassium channel. AID 2648. hit rate 0.35% among 310,000. B-score at 10 µM. P51787. CHO-K1 KCNQ1, thallium flux FluxOR fluorescence; hits give high values;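 active = fluorescence ratio B-score, a plate-corrected score, at least three library SD, with initial intensity B-score within 5 SD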
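System: CHO-K1 cells stably expressing KCNQ1 / Medium: assay buffer for compound exposure, DMSO matched across wells / Reagent: thallium- and potassium-containing depolarizing buffer / Compound: one concentration, matched DMSO / Incubation: 20 min compound pretreatment at room temperature / Measured by: kinetic FluxOR fluorescence, 10 s baseline plus 110 s post-stimulus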
* hit, by the source's call; i = inactive; nt = no result given. Most compounds without a hit are left out; they make up all but 3.8% or so of the library.

SMILES	Kir21 block	KCNK9 inh	KCNK3 inh	hERG rescue	KCNQ1 block	KCNQ1 pot
O=C(Nc1ccc(OCC(F)(F)C(F)F)c(C(F)(F)F)c1)c1ccccc1	0.73	i	i	-8	i	i
CCc1cc2cc(C)cc(C)c2[nH]c1=S	-0.01	i	i	9.1*	i	i
O=C(Cc1cccc(NC(=O)C2CCN(C(=O)C3CC3)CC2)c1)Nc1cccc(C(=O)N2CCCC2)c1	nt	nt	i	nt	nt	nt
COc1ccccc1Cn1c(=S)[nH]c2cc(C(=O)NCCN(C)C)ccc2c1=O	-0.98	i	i	-3	i	i
Cc1cc(C(=O)Nc2cccc3ccccc23)co1	0.7	i	i	-10	i	i
CN(C)CCOc1ccc2c(c1)Sc1ccccc1CC2=O	-5.2*	i	i	-2	i	i
CCn1c2ccccc2c2cc(/C=N/NC(=O)c3ccc(O)cc3)ccc21	-4.4*	i	i	-9	i	i
Cc1cc(C)c(Cc2c(C)nc3c(C(=O)NCc4ccco4)cnn3c2C)c(C)c1	0.01	-7.3*	i	-16	i	i
N=c1n(Cc2ccccc2Cl)c2ccccc2n1CC(O)c1ccco1 (centres undefined)	-5.2*	i	i	-11	i	i
COc1cccc(CNC(=O)CSCc2cnn(-c3ccccc3)c2-n2cccc2)c1	-5.8*	i	i	-9	i	i
O=C(Nc1cnn(C23CC4CC(CC(C4)C2)C3)c1)c1cnn2c(C(F)(F)F)cc(-c3ccco3)nc12	-0.25	i	i	-26	11*	i
Cc1ccc(Cn2c(=N)n(CC(=O)c3ccccc3)c3ccccc32)cc1	-8.9*	i	i	-30	i	i
CC(=O)c1cccc(NC(=O)N2C3CCCC2CC(NC(=O)C2CC2)C3)c1 (centres undefined)	0.27	i	i	-5	i	i
Cc1ccccc1NC(=O)c1cc2ccccc2o1	-1.9	i	i	-10	i	i
Cc1ccc(CN2CCN(/N=C/c3ccc(C(=O)O)cc3)CC2)cc1	1.5	i	i	-11	i	i
O=C(CSc1nnc(C2CC2)n1CC1CCCO1)Nc1ccc(Cl)cc1 (centres undefined)	0.16	i	i	-6	i	i
O=[N+]([O-])c1cc(Cl)cc(/C=N/NC(=S)Nc2ccc(S(=O)(=O)N3CCOCC3)cc2)c1O	0	i	i	-1	8*	i
Cc1ccc(S(=O)(=O)n2nccc2-c2c(-c3ccccc3)noc2C)cc1	0.47	-7.2*	i	-5	i	i
Cc1[nH]c2ccccc2c1/C=N/NC(=S)NCc1ccccc1	1.6	i	i	-4	6*	i
CC(C)COc1ccc(-c2nn(-c3ccccc3)cc2C(=O)Nc2nccs2)cc1	-0.85	i	i	14*	i	9*
CC(=O)Nc1ccc(C2=NN(c3ccccc3)C(c3ccccc3)C2)cc1 (centres undefined)	0.01	-6.7*	i	-1	i	i
Cc1noc(NS(=O)(=O)c2ccc(NC(=O)C(Cl)(Cl)Cl)cc2)c1C	0.76	i	i	-6	i	i
COc1c(O)cc2c(c1O)[C@@H]1OC(CO)C(O)C(O)[C@H]1OC2=O (some centres undefined)	nt	nt	i	nt	nt	nt
O=C(CCCCCNC(=O)c1ccccc1Br)N=Nc1c(O)[nH]c2ccccc12	0.3	i	i	-12	i	i
Cc1ccc2nc(NC(=S)NC(=O)c3cccs3)sc2c1	-1.3	i	i	10*	i	17*
CCOc1ccc(-n2cc(C(=O)Nc3cccc(C)n3)c3cc(OC)c(OC)cc3c2=O)cc1	0.93	i	i	-14	i	13*
COc1ccc2o/c(=N\O)c(C(=O)Nc3ccc(C)cc3)cc2c1	-1.5	i	i	-11	6*	i
c1ccc(N2CCN(c3nc(-c4cccs4)nc4ccccc34)CC2)cc1	-0.23	-14*	i	-17	i	i
N#C/C(=C(/O)c1ccccc1F)c1nc2cc(C(F)(F)F)ccc2s1	-1.9	i	i	-16	i	i
COc1ccccc1N1CCN(C(=O)c2cc3c(=O)n4cccc(C)c4nc3s2)CC1	0.5	i	i	-11	i	i
